Data reported in ChEMBL document CHEMBL3769382, “Structure-Based Discovery of Novel and Selective 5-Hydroxytryptamine 2B Receptor Antagonists for the Treatment of Irritable Bowel Syndrome” (J Med Chem, 2016).
pIC50, pKi: −log10 of the molar value.

Tests used:
[1] = target: 5-hydroxytryptamine receptor 6 (Homo sapiens, UniProt P50406); assay: Displacement of [3H]LSD from 5-HT6 receptor (unknown origin) after 1.5 hrs by microbeta scintillation counting method
[2] = target: 5-hydroxytryptamine receptor 7 (Homo sapiens, UniProt P34969); assay: Displacement of [3H]LSD from 5-HT7A receptor (unknown origin) after 1.5 hrs by microbeta scintillation counting method
[3] = target: T1, 5-hydroxytryptamine receptor 3A (Homo sapiens, UniProt P46098); assay: Displacement of [3H]LY278584 from 5-HT3 receptor (unknown origin) after 1.5 hrs by microbeta scintillation counting method
T1 sequence (P46098 whole entry): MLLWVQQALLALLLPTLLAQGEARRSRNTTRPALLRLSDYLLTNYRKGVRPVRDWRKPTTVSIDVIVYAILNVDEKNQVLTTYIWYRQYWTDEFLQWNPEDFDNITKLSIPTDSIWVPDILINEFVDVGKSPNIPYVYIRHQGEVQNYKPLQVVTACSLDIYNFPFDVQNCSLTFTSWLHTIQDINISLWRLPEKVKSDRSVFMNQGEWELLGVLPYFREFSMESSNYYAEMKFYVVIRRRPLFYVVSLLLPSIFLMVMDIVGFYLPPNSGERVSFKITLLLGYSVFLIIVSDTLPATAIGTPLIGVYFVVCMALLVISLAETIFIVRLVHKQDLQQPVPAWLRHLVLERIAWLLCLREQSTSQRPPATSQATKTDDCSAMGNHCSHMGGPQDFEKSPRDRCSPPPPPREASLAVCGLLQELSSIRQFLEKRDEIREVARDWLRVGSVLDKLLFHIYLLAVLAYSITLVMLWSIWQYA

[4] = target: T2, 5-hydroxytryptamine receptor 1A (Homo sapiens, UniProt P08908); assay: Displacement of [3H]8-OH-DPAT from 5-HT1A receptor (unknown origin) after 1.5 hrs by microbeta scintillation counting method
T2 sequence (P08908 whole entry): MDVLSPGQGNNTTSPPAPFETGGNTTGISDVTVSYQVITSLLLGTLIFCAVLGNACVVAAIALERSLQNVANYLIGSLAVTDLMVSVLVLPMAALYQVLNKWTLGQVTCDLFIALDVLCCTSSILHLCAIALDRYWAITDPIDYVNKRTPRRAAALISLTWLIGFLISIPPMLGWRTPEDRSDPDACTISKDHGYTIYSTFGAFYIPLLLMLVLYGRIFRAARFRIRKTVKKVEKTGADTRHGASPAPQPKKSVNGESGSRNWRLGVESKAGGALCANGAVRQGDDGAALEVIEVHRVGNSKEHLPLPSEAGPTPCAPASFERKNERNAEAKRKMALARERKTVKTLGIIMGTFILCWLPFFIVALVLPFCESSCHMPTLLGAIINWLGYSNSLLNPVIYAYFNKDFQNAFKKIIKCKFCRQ

[5] = target: T3, 5-hydroxytryptamine receptor 2B (Homo sapiens, UniProt P41595); assay: Displacement of [3H]LSD from 5-HT2B receptor (unknown origin) after 1.5 hrs by microbeta scintillation counting method
[6] = target: T3, 5-hydroxytryptamine receptor 2B; assay: Antagonist activity at 5-HT2B receptor (unknown origin) expressed in CHO-K1 cells assessed as calcium flux at 1 uM after 60 mins by FLIPR assay; assay type: functional, cell-based
Method in brief: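 CHO-K1 cells stably expressing 5-HT2B receptor, antagonist mode, calcium flux read-out. Compounds screened at 10 μM and 1 μM; dose-response curves run for compounds active in the screen to give IC50.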

[7] = target: 5-hydroxytryptamine receptor 2A (Homo sapiens, UniProt P28223); assay: Displacement of [3H]Ketanserin from 5-HT2A receptor (unknown origin) after 1.5 hrs by microbeta scintillation counting method
[8] = target: 5-hydroxytryptamine receptor 1D (Homo sapiens, UniProt P28221); assay: Displacement of [3H][…] from 5-HT1D receptor (unknown origin) after 1.5 hrs by microbeta scintillation counting method
[9] = target: 5-hydroxytryptamine receptor 5A (Homo sapiens, UniProt P47898); assay: Displacement of [3H]LSD from 5-HT5A receptor (unknown origin) after 1.5 hrs by microbeta scintillation counting method
[10] = target: T4, 5-hydroxytryptamine receptor 2C (Homo sapiens, UniProt P28335); assay: Displacement of [3H]LSD from 5-HT2C receptor (unknown origin) after 1.5 hrs by microbeta scintillation counting method
T4 sequence (P28335 whole entry): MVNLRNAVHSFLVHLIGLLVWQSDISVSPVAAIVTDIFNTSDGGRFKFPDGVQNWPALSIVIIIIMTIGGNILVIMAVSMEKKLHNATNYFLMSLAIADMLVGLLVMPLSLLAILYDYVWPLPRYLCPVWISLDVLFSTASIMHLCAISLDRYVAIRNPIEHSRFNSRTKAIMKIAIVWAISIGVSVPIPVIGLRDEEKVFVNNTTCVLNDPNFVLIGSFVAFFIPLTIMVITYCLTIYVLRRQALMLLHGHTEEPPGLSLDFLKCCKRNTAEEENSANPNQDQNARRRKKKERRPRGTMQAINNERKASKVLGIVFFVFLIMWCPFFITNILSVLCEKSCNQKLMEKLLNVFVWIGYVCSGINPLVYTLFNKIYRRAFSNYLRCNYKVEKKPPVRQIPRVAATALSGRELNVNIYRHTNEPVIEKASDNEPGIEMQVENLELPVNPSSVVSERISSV

[11] = target: 5-hydroxytryptamine receptor 1B (Homo sapiens, UniProt P28222); assay: Displacement of [3H][…] from 5-HT1B receptor (unknown origin) after 1.5 hrs by microbeta scintillation counting method
[12] = target: 5-hydroxytryptamine receptor 1E (Homo sapiens, UniProt P28566); assay: Displacement of [3H]-5-HT from 5-HT1E receptor (unknown origin) after 1.5 hrs by microbeta scintillation counting method
Rattus norvegicus [13] = assay: Inhibition of visceral hypersensitivity in Sprague-Dawley rat model of IBS assessed as […] by measuring abdominal contraction at 30 mg/kg, po by colorectal distention test; assay type: functional; details: Abdomen
Method in brief: (§1)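 Rat IBS model induced by TNBS injection, then chronic unpredictable mild stress; colon histology checked by HE staining. Compound given orally at 30 mg/kg. Visceral sensitivity scored by abdominal withdrawal reflex, with pain thresholds in mmHg at scores 3 and 4. Compared with control rats; % inhibition derived from thresholds.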

[14] = target: Voltage-gated inwardly rectifying potassium channel KCNH2 (Homo sapiens, UniProt Q12809); assay: Inhibition of human ERG channel by patch clamp assay
Rattus norvegicus [15] = assay: Inhibition of visceral hypersensitivity in Sprague-Dawley rat model of IBS assessed as […] by measuring lifting of pelvic structure and arching of body at 30 mg/kg, po by colorectal distention test; assay type: functional; method in brief: as §1
Rattus norvegicus [16] = assay: Acute toxicity in Sprague-Dawley rat at 500 mg/kg, po; assay type: organism-based; details: in vivo

Sequence of 5-hydroxytryptamine receptor 2A (P28223 whole entry): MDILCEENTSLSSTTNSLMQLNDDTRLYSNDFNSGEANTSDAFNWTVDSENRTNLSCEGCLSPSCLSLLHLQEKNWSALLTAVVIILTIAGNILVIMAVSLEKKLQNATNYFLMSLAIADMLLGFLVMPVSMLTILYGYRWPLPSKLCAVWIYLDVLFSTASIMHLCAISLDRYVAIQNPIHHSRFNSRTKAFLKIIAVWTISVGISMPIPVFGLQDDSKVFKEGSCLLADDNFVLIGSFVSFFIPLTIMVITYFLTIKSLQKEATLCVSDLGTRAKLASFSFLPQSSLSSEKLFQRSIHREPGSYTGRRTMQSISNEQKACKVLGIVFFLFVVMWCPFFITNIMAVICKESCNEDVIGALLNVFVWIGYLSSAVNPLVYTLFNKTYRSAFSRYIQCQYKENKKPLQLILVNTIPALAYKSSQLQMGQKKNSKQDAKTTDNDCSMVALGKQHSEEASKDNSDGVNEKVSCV
Sequence of 5-hydroxytryptamine receptor 1B (P28222 whole entry): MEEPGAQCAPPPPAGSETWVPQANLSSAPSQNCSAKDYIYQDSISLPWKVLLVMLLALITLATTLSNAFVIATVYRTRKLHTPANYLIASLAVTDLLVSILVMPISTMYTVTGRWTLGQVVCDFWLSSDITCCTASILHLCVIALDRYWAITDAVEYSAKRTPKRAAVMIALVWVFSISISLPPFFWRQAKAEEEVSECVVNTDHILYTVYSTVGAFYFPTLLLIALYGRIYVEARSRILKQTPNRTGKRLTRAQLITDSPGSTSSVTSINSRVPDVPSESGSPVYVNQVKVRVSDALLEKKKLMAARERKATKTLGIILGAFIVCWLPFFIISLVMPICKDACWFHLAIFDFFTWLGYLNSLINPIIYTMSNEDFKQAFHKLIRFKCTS
Sequence of 5-hydroxytryptamine receptor 5A (P47898 whole entry): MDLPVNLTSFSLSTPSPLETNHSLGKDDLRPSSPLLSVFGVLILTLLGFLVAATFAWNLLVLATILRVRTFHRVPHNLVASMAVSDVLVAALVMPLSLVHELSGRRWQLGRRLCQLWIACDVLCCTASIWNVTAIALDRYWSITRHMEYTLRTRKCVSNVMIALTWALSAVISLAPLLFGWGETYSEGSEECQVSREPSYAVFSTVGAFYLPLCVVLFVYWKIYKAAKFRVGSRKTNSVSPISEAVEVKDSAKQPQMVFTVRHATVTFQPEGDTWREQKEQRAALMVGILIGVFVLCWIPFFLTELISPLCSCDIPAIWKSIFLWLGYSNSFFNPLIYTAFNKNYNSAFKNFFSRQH
Sequence of 5-hydroxytryptamine receptor 1E (P28566 whole entry): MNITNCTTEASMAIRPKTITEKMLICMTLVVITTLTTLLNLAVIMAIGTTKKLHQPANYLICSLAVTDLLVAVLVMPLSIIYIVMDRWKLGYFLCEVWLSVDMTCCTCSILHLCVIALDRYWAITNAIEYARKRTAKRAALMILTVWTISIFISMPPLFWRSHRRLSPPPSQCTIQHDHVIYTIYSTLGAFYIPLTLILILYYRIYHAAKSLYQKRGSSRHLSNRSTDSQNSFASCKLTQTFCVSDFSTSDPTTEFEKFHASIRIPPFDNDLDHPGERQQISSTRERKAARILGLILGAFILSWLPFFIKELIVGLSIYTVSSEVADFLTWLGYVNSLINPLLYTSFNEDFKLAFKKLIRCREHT
Sequence of 5-hydroxytryptamine receptor 7 (P34969 whole entry): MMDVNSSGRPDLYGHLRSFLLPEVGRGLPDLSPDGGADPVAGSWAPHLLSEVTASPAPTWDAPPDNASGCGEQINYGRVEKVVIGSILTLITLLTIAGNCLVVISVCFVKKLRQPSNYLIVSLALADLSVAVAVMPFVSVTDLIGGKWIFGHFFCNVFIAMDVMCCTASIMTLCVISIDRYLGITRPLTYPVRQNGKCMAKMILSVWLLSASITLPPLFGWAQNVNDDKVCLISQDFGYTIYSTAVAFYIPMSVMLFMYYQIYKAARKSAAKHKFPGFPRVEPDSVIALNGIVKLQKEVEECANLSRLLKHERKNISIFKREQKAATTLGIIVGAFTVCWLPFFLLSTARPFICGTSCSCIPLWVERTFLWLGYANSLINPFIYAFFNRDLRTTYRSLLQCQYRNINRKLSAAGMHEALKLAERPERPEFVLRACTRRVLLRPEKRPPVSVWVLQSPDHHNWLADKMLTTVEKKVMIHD
T3 sequence (P41595 whole entry): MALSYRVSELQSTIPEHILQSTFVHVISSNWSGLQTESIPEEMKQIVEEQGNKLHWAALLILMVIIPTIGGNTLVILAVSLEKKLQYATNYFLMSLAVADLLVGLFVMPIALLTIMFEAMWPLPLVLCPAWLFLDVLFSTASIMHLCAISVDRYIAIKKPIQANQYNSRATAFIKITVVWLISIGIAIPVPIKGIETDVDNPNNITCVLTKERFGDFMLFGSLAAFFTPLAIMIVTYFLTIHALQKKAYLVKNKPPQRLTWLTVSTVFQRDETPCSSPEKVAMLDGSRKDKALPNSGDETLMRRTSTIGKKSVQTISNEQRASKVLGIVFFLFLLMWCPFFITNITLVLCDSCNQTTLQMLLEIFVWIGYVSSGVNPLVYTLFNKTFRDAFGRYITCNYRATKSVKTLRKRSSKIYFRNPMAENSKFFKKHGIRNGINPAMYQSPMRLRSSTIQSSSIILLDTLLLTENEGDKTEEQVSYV
Sequence of 5-hydroxytryptamine receptor 1D (P28221 whole entry): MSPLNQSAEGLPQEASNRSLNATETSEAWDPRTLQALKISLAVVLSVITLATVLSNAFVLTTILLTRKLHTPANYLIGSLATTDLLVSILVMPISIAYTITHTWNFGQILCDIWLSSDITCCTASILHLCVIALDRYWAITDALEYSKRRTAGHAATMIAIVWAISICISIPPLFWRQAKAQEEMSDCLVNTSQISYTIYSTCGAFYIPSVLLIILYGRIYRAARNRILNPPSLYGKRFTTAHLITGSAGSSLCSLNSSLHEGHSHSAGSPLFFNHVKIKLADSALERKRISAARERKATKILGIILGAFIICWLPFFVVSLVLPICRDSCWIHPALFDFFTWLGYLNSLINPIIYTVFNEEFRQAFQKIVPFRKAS
Sequence of 5-hydroxytryptamine receptor 6 (P50406 whole entry): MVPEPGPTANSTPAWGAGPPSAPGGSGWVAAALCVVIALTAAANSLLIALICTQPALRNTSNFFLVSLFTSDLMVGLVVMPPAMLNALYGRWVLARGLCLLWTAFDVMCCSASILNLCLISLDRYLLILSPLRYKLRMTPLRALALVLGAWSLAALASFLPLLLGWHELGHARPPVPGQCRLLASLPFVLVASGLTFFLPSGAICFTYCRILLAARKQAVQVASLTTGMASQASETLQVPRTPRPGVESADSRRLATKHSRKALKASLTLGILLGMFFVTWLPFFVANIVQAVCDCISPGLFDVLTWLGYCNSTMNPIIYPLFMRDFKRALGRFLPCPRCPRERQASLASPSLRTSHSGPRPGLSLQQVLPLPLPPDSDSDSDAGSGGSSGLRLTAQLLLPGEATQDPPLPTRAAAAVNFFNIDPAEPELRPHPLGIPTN
Sequence of Voltage-gated inwardly rectifying potassium channel KCNH2 (Q12809 whole entry): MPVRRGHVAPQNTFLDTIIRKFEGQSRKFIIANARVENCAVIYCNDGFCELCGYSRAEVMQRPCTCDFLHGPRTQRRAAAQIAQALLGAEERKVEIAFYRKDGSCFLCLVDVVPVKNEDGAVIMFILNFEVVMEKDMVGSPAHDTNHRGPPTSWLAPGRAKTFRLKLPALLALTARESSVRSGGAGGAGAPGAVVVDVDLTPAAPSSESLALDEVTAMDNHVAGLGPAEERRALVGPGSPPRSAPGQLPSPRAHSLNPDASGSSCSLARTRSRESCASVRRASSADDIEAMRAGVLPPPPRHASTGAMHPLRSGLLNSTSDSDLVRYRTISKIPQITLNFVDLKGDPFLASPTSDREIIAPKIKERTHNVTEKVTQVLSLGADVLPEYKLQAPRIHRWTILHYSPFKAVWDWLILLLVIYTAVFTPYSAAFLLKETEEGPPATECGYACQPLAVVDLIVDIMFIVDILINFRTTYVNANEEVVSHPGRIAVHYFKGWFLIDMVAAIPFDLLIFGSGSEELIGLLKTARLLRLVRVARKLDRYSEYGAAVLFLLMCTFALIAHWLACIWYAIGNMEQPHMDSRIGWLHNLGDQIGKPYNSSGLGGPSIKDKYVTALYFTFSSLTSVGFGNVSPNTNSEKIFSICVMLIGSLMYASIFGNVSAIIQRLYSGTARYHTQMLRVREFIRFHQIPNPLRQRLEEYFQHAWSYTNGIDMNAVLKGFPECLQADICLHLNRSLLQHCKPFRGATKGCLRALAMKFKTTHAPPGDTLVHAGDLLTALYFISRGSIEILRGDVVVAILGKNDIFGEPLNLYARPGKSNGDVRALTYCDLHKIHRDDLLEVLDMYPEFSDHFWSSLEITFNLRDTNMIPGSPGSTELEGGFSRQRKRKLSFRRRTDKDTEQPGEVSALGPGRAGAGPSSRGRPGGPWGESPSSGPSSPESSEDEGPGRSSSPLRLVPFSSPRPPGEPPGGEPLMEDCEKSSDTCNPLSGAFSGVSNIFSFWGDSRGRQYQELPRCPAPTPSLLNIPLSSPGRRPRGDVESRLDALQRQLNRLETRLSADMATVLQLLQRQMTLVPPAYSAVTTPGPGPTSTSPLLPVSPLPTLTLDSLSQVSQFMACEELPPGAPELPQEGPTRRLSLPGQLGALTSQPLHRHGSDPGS

With `CCOC(=O)c1cccc(NC2=NC(N)=NC3(CCCCC3)N2)c1` the pKi [1] was 5.45, the pKi [2] was 6.33 and the pKi [3] was less than 5.00. For the same molecule, the pKi [4] was 6.15, the pKi [5] was 8.14 and the inhibition [6] was 107%. For the same molecule, the pKi [7] was 6.76, the pKi [8] was 5.07 and the pKi [9] was 6.34. For the same molecule, the pKi [10] was 6.07, the pKi [11] was less than 5.00 and the pKi [12] was less than 5.00.

For `CC1(C)N=C(N)N=C(Nc2cccc(Br)c2)N1`, the pKi [1] was 6.16, the pKi [2] was 5.68 and the pKi [3] was less than 5.00. The pKi [4] was 6.18, the pKi [5] was 7.69 and the inhibition [6] was 75.9%. It also gave a pKi [7] of 6.11, a pKi [8] of 5.58 and a pKi [9] of 6.41. It also gave a pKi [10] of 6.58, a pKi [11] of 5.82 and a pKi [12] of less than 5.00.

Molecule `CCCC(=O)c1cccc(NC2=NC(N)=NC3(CCCCC3)N2)c1` has an inhibition [6] of 106%.

`NC1=NC2(CCCCC2)NC(Nc2cccc(Br)c2)=N1` gave a pKi [1] of 5.52, an inhibition in vivo at 30 mg/kg (Rattus norvegicus [13]) of 68% and a pIC50 [14] of less than 6.00. The inhibition in vivo at 30 mg/kg (Rattus norvegicus [15]) was 63%, the pKi [2] was 6.40 and the pKi [3] was less than 5.00. For the same molecule, the pKi [4] was 6.49, the Activity (Rattus norvegicus [16]) was “Non-toxic” and the pKi [5] was 8.21. The inhibition [6] was 97.4%, the pKi [7] was 6.68 and the pKi [8] was 5.54. The pKi [9] was 6.64, the pKi [10] was 6.81 and the pKi [11] was less than 5.00. The pKi [12] was less than 5.00.

`CCOC(=O)c1cccc(NC2=NC(N(C)C)=NC3(CCCCC3)N2)c1` gave a pKi [1] of 5.32, a pKi [2] of 6.29 and a pKi [3] of less than 5.00. It also gave a pKi [4] of 6.94, a pKi [5] of 7.41 and an inhibition [6] of 91.8%. The pKi [7] was 5.81, the pKi [8] was 5.42 and the pKi [9] was 6.23. For the same molecule, the pKi [10] was 5.92, the pKi [11] was 5.02 and the pKi [12] was less than 5.00.

`NC1=NC2(CCCCC2)NC(Nc2cccc(C(=O)C3CC3)c2)=N1` was tested, and the inhibition [6] was 4%.

`COc1cccc(NC2=NC(N)=NC3(CCCCC3)N2)c1` was tested, and the inhibition [6] was 84.6%.

`CCN(CC)C(=O)c1cccc(NC2=NC(N)=NC3(CCCCC3)N2)c1` showed an inhibition [6] of 40.7%.

For `COc1ccccc1NC1=NC(N)=NC2(CCCCC2)N1`, the inhibition [6] was 20.7%.

`Cc1ccccc1NC1=NC(N)=NC2(CCCCC2)N1` was tested, and the inhibition [6] was 39.9%.

Molecule `CCOC(=O)c1cccc(N(C)C2=NC(N)=NC3(CCCCC3)N2)c1` has an inhibition [6] of 50.4%.

In the case of `CCNC(=O)c1cccc(NC2=NC(N)=NC3(CCCCC3)N2)c1`, the pKi [1] was 5.23, the pKi [2] was 6.37 and the pKi [3] was less than 5.00. For the same molecule, the pKi [4] was 5.17, the pKi [5] was 7.56 and the inhibition [6] was 95.5%. For the same molecule, the pKi [7] was 5.88, the pKi [8] was less than 5.00 and the pKi [9] was 6.00. It also gave a pKi [10] of 5.72, a pKi [11] of less than 5.00 and a pKi [12] of less than 5.00.

Molecule `CN(C)c1ccc(NC2=NC(N)=NC3(CCCCC3)N2)cc1` has an inhibition [6] of 17.6%.

In the case of `NC1=NC2(CCCCC2)NC(Nc2cccc(C(=O)O)c2)=N1`, the inhibition [6] was 4.4%.

`Cc1ccc(NC2=NC(N)=NC3(CCCCC3)N2)cc1` showed an inhibition [6] of 50.2%.

Work on `COc1cccc(NC2=NC(N)=NC3(CCCC3)N2)c1` yielded an inhibition [6] of 63%.

In the case of `NC1=NC2(CCCCC2)NC(Nc2ccc(Cl)cc2)=N1`, the inhibition [6] was 57.1%.

For `CCOC(=O)c1cccc(NC2=NC(NC)=NC3(CCCCC3)N2)c1`, the inhibition [6] was 108%.

Molecule `CCCOC(=O)c1cccc(NC2=NC(N)=NC3(CCCCC3)N2)c1` has an inhibition [6] of 110%.
